{"source": "ChEMBL document CHEMBL1156453", "about": "“Cellular characterization of a novel focal adhesion kinase inhibitor” (J Biol Chem, 2007)", "key": {"[1]": {"assay": "Inhibition of 10% serum-stimulated cell migration of rat REF52 cells at 1.0 uM pretreated for 30 mins measured after 6 hrs by transwell assay relative to control", "format": "functional", "method_in_brief": "(§1)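 Modified Boyden transwell, 8-μm pores. REF52 cells (1 × 10⁵) pretreated 30 min with inhibitor, which stayed in both chambers. Attractant was 10% FBS in the lower chamber, or membrane underside coated with 1.5 μg/ml fibronectin overnight at 4 °C under serum-free DMEM. Migration 6 h at 37 °C. Underside cells fixed, crystal-violet stained and counted in four fields. Triplicates normalized to untreated control; ANOVA then t-tests.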"}, "[2]": {"assay": "Inhibition of fibronectin-stimulated cell migration of rat REF52 cells at 1.0 uM pretreated for 30 mins measured after 6 hrs by transwell assay relative to control", "format": "functional", "method_in_brief": "as §1"}, "[3]": {"assay": "Inhibition of 10% serum-stimulated cell migration of rat REF52 cells at 10 uM pretreated for 30 mins measured after 6 hrs by transwell assay relative to control", "format": "functional", "method_in_brief": "as §1"}, "[4]": {"assay": "Inhibition of fibronectin-stimulated cell migration of rat REF52 cells at 10 uM pretreated for 30 mins measured after 6 hrs by transwell assay relative to control", "format": "functional", "method_in_brief": "as §1"}, "[5]": {"assay": "Inhibition of cell migration of rat REF52 cells assessed as reduction in rate of movement of cell into wound at 1 uM by wound healing assay in presence of 10% serum", "format": "functional", "design": "scale not given: the % may be the effect or the level left", "method_in_brief": "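Confluent REF52 monolayers wounded with a pipette tip, with inhibitor added at wounding. Starting 1 h later, cells filmed for 9 h at 37 °C by DIC time-lapse microscopy. Nuclei of single cells tracked, and speed taken as track length divided by total movie time.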"}, "NIH3T3": {"tested_on": "NIH3T3", "assay": "Inhibition of focal adhesion turnover in wounded mouse NIH3T3 cells expressing GFP-paxillin assessed as average adhesion life-time at 1 uM by TIRF microscopy", "format": "functional"}, "[6]": {"biological_target": "Protein-tyrosine kinase 2-beta (Homo sapiens, UniProt Q14289)", "assay": "Inhibition of Pyk2", "method_in_brief": "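Recombinant Pyk2 was run in parallel with the FAK kinase assay. That assay measures phosphorylation of a poly(Glu/Tyr) (4:1) substrate in an ELISA read with anti-phosphotyrosine (PY20) and an HRP secondary. Compounds were serially diluted at ½-log steps from a 1 μm top concentration, each concentration was run in triplicate, and IC50 was fitted by the Hill slope model.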"}, "[7]": {"biological_target": "Tyrosine-protein kinase ABL1 (Homo sapiens) (UniProt P00519)", "sequence (P00519 whole entry)": "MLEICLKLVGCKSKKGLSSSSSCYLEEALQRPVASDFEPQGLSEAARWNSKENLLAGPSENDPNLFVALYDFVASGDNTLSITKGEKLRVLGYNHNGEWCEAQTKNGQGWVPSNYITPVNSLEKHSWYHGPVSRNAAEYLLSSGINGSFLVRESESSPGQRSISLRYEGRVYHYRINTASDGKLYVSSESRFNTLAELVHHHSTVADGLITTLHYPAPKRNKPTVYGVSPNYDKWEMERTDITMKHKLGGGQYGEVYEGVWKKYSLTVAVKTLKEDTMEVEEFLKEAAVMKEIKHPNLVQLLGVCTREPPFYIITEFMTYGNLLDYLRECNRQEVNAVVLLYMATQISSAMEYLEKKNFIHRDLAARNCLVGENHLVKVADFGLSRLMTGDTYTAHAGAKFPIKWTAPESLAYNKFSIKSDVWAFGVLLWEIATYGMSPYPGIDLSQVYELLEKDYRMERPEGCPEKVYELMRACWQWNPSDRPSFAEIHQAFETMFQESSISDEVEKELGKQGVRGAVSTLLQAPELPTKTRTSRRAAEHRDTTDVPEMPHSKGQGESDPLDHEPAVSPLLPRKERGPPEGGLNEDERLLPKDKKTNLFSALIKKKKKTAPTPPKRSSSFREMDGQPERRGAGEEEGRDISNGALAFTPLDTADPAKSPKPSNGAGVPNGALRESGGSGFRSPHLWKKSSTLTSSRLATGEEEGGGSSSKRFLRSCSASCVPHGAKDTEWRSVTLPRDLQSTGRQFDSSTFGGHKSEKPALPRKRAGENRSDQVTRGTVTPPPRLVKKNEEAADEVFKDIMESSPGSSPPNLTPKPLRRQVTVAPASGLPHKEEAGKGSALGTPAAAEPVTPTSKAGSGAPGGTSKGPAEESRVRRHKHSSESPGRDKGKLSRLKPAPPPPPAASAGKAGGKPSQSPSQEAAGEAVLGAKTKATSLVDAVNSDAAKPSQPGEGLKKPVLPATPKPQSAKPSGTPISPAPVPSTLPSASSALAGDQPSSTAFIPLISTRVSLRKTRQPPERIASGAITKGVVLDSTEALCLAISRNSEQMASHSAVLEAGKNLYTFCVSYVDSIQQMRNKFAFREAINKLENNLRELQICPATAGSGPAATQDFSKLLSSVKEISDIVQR", "assay": "Inhibition of human Abl at 1 uM"}, "[8]": {"assay": "Inhibition of ACK at 1 uM", "method_in_brief": "(§2)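 Recombinant kinases were screened in a commercial profiling panel with the compound at a single concentration of 1 μM. The read-out is percent inhibition of each enzyme's kinase activity.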"}, "[9]": {"biological_target": "RAC-alpha serine/threonine-protein kinase (Homo sapiens) (UniProt P31749)", "assay": "Inhibition of AKT at 1 uM"}, "[10]": {"biological_target": "Protein DBF4 homolog A (Homo sapiens) (UniProt Q9UBU7)", "sequence (Q9UBU7 whole entry)": "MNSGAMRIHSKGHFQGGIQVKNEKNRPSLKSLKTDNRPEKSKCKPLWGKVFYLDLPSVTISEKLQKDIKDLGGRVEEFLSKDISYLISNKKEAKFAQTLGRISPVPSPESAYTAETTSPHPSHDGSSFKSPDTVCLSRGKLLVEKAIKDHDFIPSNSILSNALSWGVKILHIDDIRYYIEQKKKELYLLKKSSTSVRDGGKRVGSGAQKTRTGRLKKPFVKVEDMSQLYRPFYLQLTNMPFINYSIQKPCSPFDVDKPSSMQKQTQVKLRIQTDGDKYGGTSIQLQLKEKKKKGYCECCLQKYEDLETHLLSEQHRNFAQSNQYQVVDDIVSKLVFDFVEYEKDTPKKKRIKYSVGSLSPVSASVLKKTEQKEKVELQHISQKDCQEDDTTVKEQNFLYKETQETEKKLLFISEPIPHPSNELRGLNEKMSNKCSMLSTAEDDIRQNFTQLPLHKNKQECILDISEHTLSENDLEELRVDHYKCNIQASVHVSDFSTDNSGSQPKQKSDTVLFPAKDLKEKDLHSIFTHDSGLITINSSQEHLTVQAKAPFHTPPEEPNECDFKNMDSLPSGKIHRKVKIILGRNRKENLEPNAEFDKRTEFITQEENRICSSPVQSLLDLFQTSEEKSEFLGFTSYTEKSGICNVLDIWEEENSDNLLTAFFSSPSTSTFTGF", "assay": "Inhibition of ASK at 1 uM"}, "[11]": {"biological_target": "Tyrosine-protein kinase BTK (Homo sapiens) (UniProt Q06187)", "assay": "Inhibition of BTK at 1 uM"}, "[12]": {"biological_target": "RAF proto-oncogene serine/threonine-protein kinase (Homo sapiens) (UniProt P04049)", "assay": "Inhibition of human c-RAF at 1 uM"}, "[13]": {"biological_target": "Calcium/calmodulin-dependent protein kinase type IV (Homo sapiens) (UniProt Q16566)", "assay": "Inhibition of human CaMK4 at 1 uM"}, "[14]": {"biological_target": "Cyclin-dependent kinase 1/cyclin B1 (Homo sapiens) (UniProt P06493+P14635)", "assay": "Inhibition of human CDK1/cyclinB at 1 uM", "format": "protein-complex assay", "method_in_brief": "as §2"}, "[15]": {"biological_target": "Cyclin-dependent kinase 2 (Homo sapiens) (UniProt P24941)", "assay": "Inhibition of human CDK2/cyclinA at 1 uM"}, "[16]": {"biological_target": "Cyclin-dependent kinase 2 (Homo sapiens) (UniProt P24941)", "assay": "Inhibition of human CDK2/cyclinE at 1 uM"}, "[17]": {"biological_target": "Cyclin-dependent kinase 3 (Homo sapiens) (UniProt Q00526)", "assay": "Inhibition of human CDK3/cyclinE at 1 uM"}, "Homo sapiens": {"organism": "Homo sapiens", "assay": "Inhibition of human CDK5/p35 at 1 uM", "method_in_brief": "as §2"}, "[18]": {"biological_target": "CDK6/cyclin D3 (Homo sapiens) (UniProt P30281+Q00534)", "assay": "Inhibition of human CDK6/cyclinD3 at 1 uM", "format": "protein-complex assay"}, "[19]": {"biological_target": "Cyclin-dependent kinase 7 (Homo sapiens, UniProt P50613)", "sequence (P50613 whole entry)": "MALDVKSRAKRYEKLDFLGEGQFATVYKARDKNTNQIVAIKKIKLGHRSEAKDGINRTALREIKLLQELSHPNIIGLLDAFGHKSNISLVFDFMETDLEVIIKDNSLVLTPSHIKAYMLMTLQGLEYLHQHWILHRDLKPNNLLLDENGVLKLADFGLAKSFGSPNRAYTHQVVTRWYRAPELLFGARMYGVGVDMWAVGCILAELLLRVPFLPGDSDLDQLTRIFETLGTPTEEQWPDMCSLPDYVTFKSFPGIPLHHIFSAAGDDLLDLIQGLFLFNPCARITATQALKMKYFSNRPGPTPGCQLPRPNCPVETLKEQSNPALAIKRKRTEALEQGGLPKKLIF", "assay": "Inhibition of human CDK7/cyclinH/MAT1 at 1 uM", "method_in_brief": "as §2"}, "[20]": {"biological_target": "Serine/threonine-protein kinase Chk1 (Homo sapiens) (UniProt O14757)", "assay": "Inhibition of CHK1 at 1 uM", "method_in_brief": "as §2"}, "[21]": {"biological_target": "Proto-oncogene tyrosine-protein kinase Src (Homo sapiens) (UniProt P12931)", "assay": "Inhibition of human cSRC at 1 uM"}, "[22]": {"biological_target": "Epidermal growth factor receptor (Homo sapiens) (UniProt P00533)", "assay": "Inhibition of human EGFR at 1 uM"}, "[23]": {"biological_target": "Ephrin type-A receptor 2 (Homo sapiens) (UniProt P29317)", "assay": "Inhibition of EphA2 at 1 uM"}, "[24]": {"biological_target": "Ephrin type-B receptor 2 (Homo sapiens) (UniProt P29323)", "assay": "Inhibition of EphB2 at 1 uM"}, "[25]": {"biological_target": "Glycogen synthase kinase-3 beta (Homo sapiens, UniProt P49841)", "sequence (P49841 whole entry, looked up)": "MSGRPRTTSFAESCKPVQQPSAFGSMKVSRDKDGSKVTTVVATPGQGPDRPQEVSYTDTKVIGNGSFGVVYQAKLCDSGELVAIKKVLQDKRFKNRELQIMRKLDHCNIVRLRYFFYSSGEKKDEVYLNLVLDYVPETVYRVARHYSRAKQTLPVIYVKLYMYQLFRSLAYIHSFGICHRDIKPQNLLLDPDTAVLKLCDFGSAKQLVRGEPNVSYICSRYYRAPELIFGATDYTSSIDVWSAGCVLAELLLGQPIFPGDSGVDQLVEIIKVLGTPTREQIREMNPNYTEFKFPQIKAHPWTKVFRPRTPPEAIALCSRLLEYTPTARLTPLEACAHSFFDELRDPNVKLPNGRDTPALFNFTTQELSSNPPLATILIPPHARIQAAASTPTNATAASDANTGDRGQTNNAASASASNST", "assay": "Inhibition of human GSK3-beta at 1 uM", "method_in_brief": "as §2"}, "[26]": {"biological_target": "Tyrosine-protein kinase Fyn (Homo sapiens) (UniProt P06241)", "assay": "Inhibition of Fyn at 1 uM"}, "[27]": {"biological_target": "Insulin receptor (Homo sapiens) (UniProt P06213)", "sequence (P06213 28-758 limits assumed)": "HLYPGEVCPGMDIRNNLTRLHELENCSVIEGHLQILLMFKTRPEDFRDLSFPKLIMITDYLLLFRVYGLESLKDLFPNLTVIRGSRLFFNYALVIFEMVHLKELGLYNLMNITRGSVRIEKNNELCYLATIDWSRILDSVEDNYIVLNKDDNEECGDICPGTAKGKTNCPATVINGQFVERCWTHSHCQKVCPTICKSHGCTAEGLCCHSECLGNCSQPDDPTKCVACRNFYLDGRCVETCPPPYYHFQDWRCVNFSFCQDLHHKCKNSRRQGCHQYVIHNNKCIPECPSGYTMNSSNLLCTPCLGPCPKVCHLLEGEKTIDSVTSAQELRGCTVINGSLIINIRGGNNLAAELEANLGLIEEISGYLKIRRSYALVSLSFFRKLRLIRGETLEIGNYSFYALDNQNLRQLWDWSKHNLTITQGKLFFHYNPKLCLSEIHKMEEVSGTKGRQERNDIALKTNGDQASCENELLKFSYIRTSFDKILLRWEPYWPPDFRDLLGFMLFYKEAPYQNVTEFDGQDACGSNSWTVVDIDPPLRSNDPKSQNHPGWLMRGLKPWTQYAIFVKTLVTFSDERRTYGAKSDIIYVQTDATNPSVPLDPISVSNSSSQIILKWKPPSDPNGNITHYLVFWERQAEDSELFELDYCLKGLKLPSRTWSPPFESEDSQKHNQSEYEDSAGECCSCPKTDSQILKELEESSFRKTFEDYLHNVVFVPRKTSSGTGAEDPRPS", "sequence (P06213 763-1382 limits assumed)": "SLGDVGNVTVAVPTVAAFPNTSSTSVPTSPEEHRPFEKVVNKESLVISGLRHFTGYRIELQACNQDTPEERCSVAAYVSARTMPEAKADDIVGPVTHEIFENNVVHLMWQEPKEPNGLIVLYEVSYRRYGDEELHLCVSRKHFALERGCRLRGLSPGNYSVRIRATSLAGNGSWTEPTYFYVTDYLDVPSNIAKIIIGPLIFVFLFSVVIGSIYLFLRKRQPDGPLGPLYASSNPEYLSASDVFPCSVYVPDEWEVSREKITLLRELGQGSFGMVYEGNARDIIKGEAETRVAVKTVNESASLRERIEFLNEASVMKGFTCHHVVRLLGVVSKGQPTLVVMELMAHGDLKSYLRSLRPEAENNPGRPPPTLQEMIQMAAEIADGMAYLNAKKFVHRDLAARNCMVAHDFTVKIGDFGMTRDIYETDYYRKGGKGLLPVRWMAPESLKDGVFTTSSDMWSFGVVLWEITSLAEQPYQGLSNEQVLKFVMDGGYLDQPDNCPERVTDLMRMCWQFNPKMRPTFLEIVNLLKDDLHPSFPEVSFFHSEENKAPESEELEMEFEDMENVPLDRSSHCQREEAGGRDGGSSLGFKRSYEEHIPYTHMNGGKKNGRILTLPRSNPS", "assay": "Inhibition of IR at 1 uM"}, "[28]": {"biological_target": "Insulin-like growth factor 1 receptor (Homo sapiens) (UniProt P08069)", "assay": "Inhibition of IGF1R at 1 uM"}, "[29]": {"biological_target": "Inhibitor of nuclear factor kappa-B kinase subunit beta (Homo sapiens) (UniProt O14920)", "assay": "Inhibition of human IKK-beta at 1 uM"}, "[30]": {"biological_target": "Tyrosine-protein kinase JAK3 (Homo sapiens) (UniProt P52333)", "sequence (P52333 whole entry)": "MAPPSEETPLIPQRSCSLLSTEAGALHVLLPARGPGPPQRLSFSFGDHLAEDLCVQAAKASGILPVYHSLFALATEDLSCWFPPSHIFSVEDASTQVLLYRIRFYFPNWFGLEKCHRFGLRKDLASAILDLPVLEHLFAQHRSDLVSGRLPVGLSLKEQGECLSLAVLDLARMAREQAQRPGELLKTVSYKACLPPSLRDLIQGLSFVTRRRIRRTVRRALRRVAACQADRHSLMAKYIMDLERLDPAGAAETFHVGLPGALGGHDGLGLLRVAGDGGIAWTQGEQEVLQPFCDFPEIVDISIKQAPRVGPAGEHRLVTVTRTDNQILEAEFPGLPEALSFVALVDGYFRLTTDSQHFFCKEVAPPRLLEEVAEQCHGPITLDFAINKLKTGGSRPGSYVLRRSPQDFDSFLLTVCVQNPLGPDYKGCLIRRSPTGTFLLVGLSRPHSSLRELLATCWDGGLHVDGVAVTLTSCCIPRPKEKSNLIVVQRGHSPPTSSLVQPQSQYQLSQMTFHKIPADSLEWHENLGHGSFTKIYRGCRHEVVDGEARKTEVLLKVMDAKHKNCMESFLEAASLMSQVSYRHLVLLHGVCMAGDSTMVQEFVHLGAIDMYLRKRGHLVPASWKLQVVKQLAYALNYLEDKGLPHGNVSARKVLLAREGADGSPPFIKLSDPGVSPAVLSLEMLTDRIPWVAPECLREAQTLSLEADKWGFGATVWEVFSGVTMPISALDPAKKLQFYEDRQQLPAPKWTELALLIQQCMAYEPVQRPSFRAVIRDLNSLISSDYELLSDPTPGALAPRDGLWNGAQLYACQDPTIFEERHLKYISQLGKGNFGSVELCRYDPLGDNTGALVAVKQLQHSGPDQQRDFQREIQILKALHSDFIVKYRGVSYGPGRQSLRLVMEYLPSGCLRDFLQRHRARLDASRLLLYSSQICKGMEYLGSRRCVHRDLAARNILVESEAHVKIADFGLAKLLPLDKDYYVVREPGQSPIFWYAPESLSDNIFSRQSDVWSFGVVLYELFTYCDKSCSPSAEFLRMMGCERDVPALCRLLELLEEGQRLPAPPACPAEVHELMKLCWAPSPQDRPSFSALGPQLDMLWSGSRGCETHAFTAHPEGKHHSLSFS", "assay": "Inhibition of JAK3 at 1 uM"}, "[31]": {"biological_target": "Protein kinase C theta type (Homo sapiens) (UniProt Q04759)", "assay": "Inhibition of PKCtheta at 1 uM"}, "[32]": {"biological_target": "Mitogen-activated protein kinase 8 (Homo sapiens) (UniProt P45983)", "assay": "Inhibition of human JNK1alpha1 at 1 uM"}}}
{"smiles": "CS(=O)(=O)c1cccc(CNc2nc(Nc3ccc4c(c3)CCC(=O)N4)ncc2C(F)(F)F)c1", "values": [{"measurement": "Activity", "setting": "[1]", "value": 1}, {"measurement": "Activity", "setting": "[2]", "value": 2.2}, {"measurement": "Activity", "setting": "[3]", "value": 0.3}, {"measurement": "Activity", "setting": "[4]", "value": 0.5}, {"measurement": "Activity", "setting": "[5]", "value": 27, "unit": "%"}, {"measurement": "Time", "setting": "NIH3T3", "value": 33.1, "unit": "min"}, {"measurement": "IC50", "setting": "[6]", "value": "> 1000", "unit": "nM"}, {"measurement": "inhibition", "setting": "[7]", "value": 8, "unit": "%"}, {"measurement": "inhibition", "setting": "[8]", "value": 29, "unit": "%"}, {"measurement": "inhibition", "setting": "[9]", "value": 0, "unit": "%"}, {"measurement": "inhibition", "setting": "[10]", "value": 1, "unit": "%"}, {"measurement": "inhibition", "setting": "[11]", "value": 11, "unit": "%"}, {"measurement": "inhibition", "setting": "[12]", "value": 0, "unit": "%"}, {"measurement": "inhibition", "setting": "[13]", "value": 0, "unit": "%"}, {"measurement": "inhibition", "setting": "[14]", "value": 77, "unit": "%"}, {"measurement": "inhibition", "setting": "[15]", "value": 50, "unit": "%"}, {"measurement": "inhibition", "setting": "[16]", "value": 44, "unit": "%"}, {"measurement": "inhibition", "setting": "[17]", "value": 44, "unit": "%"}, {"measurement": "inhibition", "setting": "Homo sapiens", "value": 0, "unit": "%"}, {"measurement": "inhibition", "setting": "[18]", "value": 15, "unit": "%"}, {"measurement": "inhibition", "setting": "[19]", "value": 86, "unit": "%"}, {"measurement": "inhibition", "setting": "[20]", "value": 13, "unit": "%"}, {"measurement": "inhibition", "setting": "[21]", "value": 1, "unit": "%"}, {"measurement": "inhibition", "setting": "[22]", "value": 0, "unit": "%"}, {"measurement": "inhibition", "setting": "[23]", "value": 15, "unit": "%"}, {"measurement": "inhibition", "setting": "[24]", "value": 11, "unit": "%"}, {"measurement": "inhibition", "setting": "[25]", "value": 64, "unit": "%"}, {"measurement": "inhibition", "setting": "[26]", "value": 28, "unit": "%"}, {"measurement": "inhibition", "setting": "[27]", "value": 27, "unit": "%"}, {"measurement": "inhibition", "setting": "[28]", "value": 21, "unit": "%"}, {"measurement": "inhibition", "setting": "[29]", "value": 56, "unit": "%"}, {"measurement": "inhibition", "setting": "[30]", "value": 27, "unit": "%"}, {"measurement": "inhibition", "setting": "[31]", "value": 36, "unit": "%"}, {"measurement": "inhibition", "setting": "[32]", "value": 4, "unit": "%"}]}
